According to PubChem BioAssay AID504360 (Broad Institute, 2011):
The source made the active and inactive calls.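 The calls were made as follows: active = fitted curve rises past 10% of the positive control signal at or below the top valid tested dose; inconclusive = flat fit between 30 and 70%, or an unreliable fit; inactive = the rest, including signal that falls instead.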

Key:
[1] = tested on: MEF A1-2A-tBid cells, caspase-3/7 luminescence, 3 h; assay: caspase-3/7 activation in A1-2A-tBid MEFs, dose response, orthogonal assay for A1 inhibitor project, cell-based, MEF A1-2A-tBid, luminescence, dry powder, set 3 (AID 504360)
How it was run: (§1)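 Compound dosing: 100 nL pinned compound / Assay system: mouse embryonic fibroblasts co-expressing A1 and tBid (A1-2A-tBid), primed / Buffer or medium: RPMI-1640, 10% FBS / Timing: 3 h compound at 37 °C, 1 h reagent at room temperature / Measured by: luminescence from Caspase-Glo 3/7 DEVD-luciferin substrate, 1:1 in 50 mM HEPES / Read-out: Caspase-3/7 activity derived from luminescence signal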

[2] = as above; settings: MEF A1-2A-tBid cells, caspase-3/7 luminescence, 3 h; at 35 µM (top of the series)
How it was run: as §1

SMILES	AC10 [1] [nM]	caspase activation [2]
COCCn1c(=O)c([N+](=O)[O-])c(Cl)c2ccccc21	1470	–
COc1ccc(CCNc2nc(N3CCCC3)nc(N3CCCC3)n2)cc1OC	–	3.4% (inactive)
CCn1c(=O)c([N+](=O)[O-])c(Sc2ccc(C)cc2)c2ccccc21	–	1.72% (inactive)
O=c1c([N+](=O)[O-])c(Cl)c2ccccc2n1Cc1ccccc1	12400	–
COCCn1c(=O)c(Sc2ccc(C)cc2)c(Sc2ccc(C)cc2)c2ccccc21	–	1.26% (inactive)
COCCn1c(=O)c([N+](=O)[O-])c(Sc2ccc(C)cc2)c2ccccc21	16700	–
Cc1ccc(Sc2c(Sc3ccc(C)cc3)c3ccccc3n(C)c2=O)cc1	–	0.911% (inactive)
CC1(C)CCC(c2ccc(Cl)cc2)=C(CN2CCN(c3ccc(C(=O)NS(=O)(=O)c4ccc(N[C@H](CCN5CCOCC5)CSc5ccccc5)c(S(=O)(=O)C(F)(F)F)c4)cc3)CC2)C1	579	–
CCn1c(=O)c([N+](=O)[O-])c(Cl)c2ccccc21	1950	–
CCn1c(=O)c(Sc2ccc(C)cc2)c(Sc2ccc(C)cc2)c2ccccc21	–	5.31% (inactive)
Cn1c(=O)c([N+](=O)[O-])c(Sc2ccccn2)c2ccccc21	2950	–
O=c1[nH]c2ccccc2c(Cl)c1[N+](=O)[O-]	2540	–
O=c1[nH]c2ccccc2c(O)c1[N+](=O)[O-]	–	2.36% (inactive)
C/C(=N\Nc1nc(N2CCCCC2)nc(N2CCCCC2)n1)c1ccc(F)cc1	–	-0.355% (inactive)
COc1nc2ccccc2c(Sc2ccc(C)cc2)c1[N+](=O)[O-]	–	1.61% (inactive)
Cn1c(=O)c(Sc2ccccn2)c(Sc2ccccn2)c2ccccc21	–	3.1% (inactive)
Cc1ccc(S(=O)(=O)c2c([N+](=O)[O-])c(=O)n(C)c3ccccc23)cc1	3190	–
Cn1c(=O)c([N+](=O)[O-])c(Cl)c2ccccc21	1880	–
Cn1c(=O)c([N+](=O)[O-])c(S(C)(=O)=O)c2ccccc21	3280	–
COc1ccc(CCNc2nc(N3CCOCC3)nc(N3CCOCC3)n2)cc1OC	–	1.3% (inactive)
O=C(COc1ccc(Cl)cc1Cl)NNc1nc(N2CCOCC2)nc(N2CCOCC2)n1	–	-1.25% (inactive)
COc1ccc(N2CCN(c3nc(NCCc4ccc(OC)c(OC)c4)nc(N4CCOCC4)n3)CC2)cc1	–	-0.079% (inactive)
COc1c([N+](=O)[O-])c(=O)n(C)c2ccccc12	–	1.76% (inactive)
Cc1ccc(Sc2c([N+](=O)[O-])c(=O)n(Cc3ccccc3)c3ccccc23)cc1	–	3.46% (inactive)
COc1nc2ccccc2c(Cl)c1[N+](=O)[O-]	–	1.9% (inactive)
Cc1ccc(Sc2c(Sc3ccc(C)cc3)c3ccccc3n(Cc3ccccc3)c2=O)cc1	–	1.55% (inactive)
Cc1ccc(Sc2c([N+](=O)[O-])c(=O)n(C)c3ccccc23)cc1	–	10.3% (inactive)
